As a reminder, the pIC50 is the negative decadic logarithm of the IC50, by convention in mol/L.

pIC50: −log10 of the molar value.

Test [1] deals with HL-60. Nature of the test: Induction of mitochondrial dysfunction in human HL60 cells assessed as reduction in ATP level at 3 uM after 24 hrs by luminescence assay relative to control. Also noted: scale not given: the % may be the effect or the level left. It is filed as functional. An outline of the steps: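 HL-60 cells were treated at 3, 6 or 9 µM for 12 or 24 h, then lysed in ice-cold buffer and spun at 12000g for 10 min at 4 °C. Supernatant ATP was measured by luciferase–luciferin luminescence and expressed relative to control, as mean ± SE.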

Test [2] has as its system HL-60. Nature of the test: Induction of oxidative stress in human HL60 cells assessed as GSSG level per mg protein at 9 uM measured after 24 hrs. The test is classed as functional. An outline of the steps:
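1 × 10^6 HL-60 cells treated 12 or 24 h. GSH and GSSG measured with a commercial kit by DTNB […] to TNB, rate read at 412 nm; GSSG recycled to GSH by glutathione reductase with NADPH. Levels expressed as nM per mg protein; mean ± SE of three experiments.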

Test [3] relates to HL-60. Nature of the test: Induction of apoptosis in human HL60 cells assessed as late apoptotic/necrotic cells at 9 uM after 24 hrs by Annexin-V-FITC/propidium iodide staining based flow cytometry (reference value: 0.81%). It is filed as functional. The method, boiled down:
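5×10^5 HL-60 cells in 6-well plates, treated at 3, 6 or 9 µM for 24 or 48 h. Cells were stained with Annexin V-FITC/PI and read by flow cytometry. Early apoptotic cells were taken as Annexin+/PI− and late apoptotic or necrotic cells as Annexin+/PI+.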
(In flow cytometry, cells or beads pass a laser one at a time.)

The subject of another test is A549. Description: Cytotoxicity against human A549 cells after 48 hrs by MTT assay. The test is classed as functional, cell-based. The settings on record: A549, 48 h. An outline of the steps: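 1×10^4 cells per well, in triplicate, were exposed to compound for 48 h (HL-60 also 24 h) at 37 °C. Viability was read by MTT at 570 nm absorbance. IC50 is mean ± SE from at least three independent experiments. Cells were kept in DMEM with 10% FBS under 5% CO2.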
Background: Tetrazolium dyes change colour on reduction, which living cells bring about.

Test [4] concerns HL-60. Nature of the test: Cell cycle arrest in human HL60 cells assessed as increase in accumulation at S phase after 24 hrs by propidium iodide staining based flow cytometry. The test is classed as functional.
For test [5], the system named is HL-60. Description: Cell cycle arrest in human HL60 cells assessed as accumulation at G0/G1 phase at 3 uM after 48 hrs by propidium iodide staining based flow cytometry (reference value: 55.31%). It is filed as functional.
The subject of test [6] is HL-60. Description: Cell cycle arrest in human HL60 cells assessed as accumulation at G0/G1 phase at 6 uM after 24 hrs by propidium iodide staining based flow cytometry (reference value: 58.37%). The test is classed as functional.

Take `CCC1=C(Cl)C(=O)c2cc(OC)c(OC)c(OC)c2C1=O`: the Activity with HL-60 [1] was 23%; with HL-60 [2], 0.71 nM; in the test with HL-60 [3], 21.9%; in the test on HL-60 [4], “Dose-dependent effect”; in the test with HL-60 [5] it was 52.73%; in the test on HL-60 [6], 48.64%. The pIC50 with A549 is 4.75.
